Laboratory results as given in ChEMBL document CHEMBL4513216, “Probing the Open Global Health Chemical Diversity Library for Multistage-Active Starting Points for Next-Generation Antimalarials” (ACS Infect Dis, 2020).

Test: Toxicity liver stage against HepG2, at 10uM
Type: cell-based
Parameters: test concentration 10 uM, cell line HepG2-A16-CD81EGFP
Conditions: human, HepG2-A16-CD81EGFP cells; read-out: INHIBITION
How it was run: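 Uninfected HepG2-A16-CD81EGFP cells, 3 × 10^3 per well, 1536-well, plated on prespotted compound at 10 μM final, parasite-free screening media added to match infected plates; puromycin 10 μM positive, DMSO 0.5% negative; run in parallel with 48 h PbLuc assay at 37 °C, 5% CO2; viability by CellTiter-Glo luminescence, normalized to controls.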

| Compound | cytotoxicity at 10 µM [%] |
| --- | --- |
| CC(C)c1ncc2c(n1)CN(Cc1nnc(Cc3ccccc3)o1)CC2 | -12.6 |
| OC1(Cn2ccc3ncccc32)CCN(Cc2ccccc2F)CC1 | -5.33 |
| CS(=O)(=O)NC1CCN(C(=O)c2ccc(Br)cc2)C1 (stereo not given) | 4.94 |
| CC(NC1(CNS(C)(=O)=O)CCOCC1)c1ccccc1 (stereo not given) | 6.72 |
| CC(C)(O)CCc1cccc(C(=O)N2Cc3cnn(CCO)c3C2)c1 | 4.62 |
| CCOC(=O)N1CCC2(CCCN(C3CCOCC3)C2=O)C1 (stereo not given) | -133 |
| O=C1CCN(Cc2cnc3c(-c4ccccc4)cnn3c2)CCN1 | 11 |
| NCc1ccc(OC(F)F)cc1OC(F)F | -43 |
| Cc1cccc(N2CC[C@@H]3CN(C(=O)c4ccco4)CCO[C@@H]3C2)n1 | 10.5 |
| Cc1cc(N2CCC(Cc3cccnc3)C2)ncn1 (stereo not given) | -2.15 |
| Cc1nc(CN2C[C@@H]3CN(C(=O)C4(C#N)CC4)C[C@@H]3C2=O)cs1 | -70.7 |
| COc1cccc(CC(=O)N2CCCC2c2nc(C)c(F)c(O)n2)c1 (stereo not given) | -21.6 |
| CS(=O)(=O)NCc1cnc2n1CCN(Cc1cccs1)CC2 | 3.04 |
| CCc1ccc(CN2CCN(c3ncc(Cl)cn3)CC2)nc1 | 8.45 |
| O=C(NCCOc1ccc(F)c(F)c1)NCc1cccc(CO)c1 | -8.86 |
| Cc1ccc2nc(C)c(C)c(C(=O)N3CCS(=O)(=O)CC3)c2c1 | 3.24 |
| C[C@H]1CN(CC2CCOCC2)C[C@@]12CCN(Cc1cccnc1)C2=O | 1.73 |
| OC1(CN2CCC(Oc3cccc(C(F)(F)F)c3)CC2)CNCCOC1 (stereo not given) | -5.43 |
| CC(C)c1cc(N2CCC(C(C)N3CCCC3)CC2)n2nccc2n1 (stereo not given) | -1.86 |
| O=C(NCCN1CCOCC1)c1ccn(-c2ccc3ccccn23)n1 | -0.735 |
| CCc1c(C)sc2ncnc(N3CC[C@@H](N4CCOCC4)[C@H](O)C3)c12 | -4.24 |
| Cc1cc(C(=O)N2CCCC(n3cncn3)C2)nn1C (stereo not given) | -0.776 |

| Compound | cytotoxicity at 10 µM [%] |
| --- | --- |
| CN(Cc1cnn(C)c1)C(=O)C1CCCN1Cc1ccccn1 (stereo not given) | -25.8 |
| Cn1cc(Br)c(=O)c(NS(=O)(=O)c2ccc(Cl)cc2)c1 | -5.28 |
| Cc1noc(C)c1-c1ccc(C2CCCN2CCC(N)=O)nc1 (stereo not given) | 1.94 |
| CCOc1cc(C)nc(N2CCN(C(=O)c3cscn3)CC2)n1 | -7.54 |
| Oc1cc(C2CCCCN2C2CCCC2)nc(-c2ccncc2)n1 (stereo not given) | 5.94 |
| O=C(c1cnco1)N1C[C@@H]2CC[C@H](Oc3cccc(F)c3)[C@@H]2C1 | -6.18 |
| Cc1c(CN2CCCC(C(=O)Nc3ccccc3)C2)cc(C#N)n1C (stereo not given) | 6.75 |
| CSC(C)CC(=O)N1CCC(n2ccnn2)CC1 (stereo not given) | -47.9 |
| Cc1cc(CNC(=O)C2CCCCN2C(=O)OC(C)(C)C)no1 (stereo not given) | 4.91 |
| CC(C)c1nccn1C(C)C(=O)N1CCN(c2ccccc2Cl)CC1 (stereo not given) | 3.54 |
| Cc1csc2c(=O)n(C(C)Cc3cccnc3)cnc12 (stereo not given) | 9.98 |
| CCc1nc(C2CCCN2CC(=O)Nc2c(C)n[nH]c2C)no1 (stereo not given) | -3.79 |
| Cc1ccc(C(=O)N2CCC(=O)N(CC3CC3)C(C(C)C)C2)c(=O)[nH]1 (stereo not given) | -15 |
| CS(=O)(=O)CCn1ccc(NC(=O)Cc2cccc(Cl)c2)n1 | -3.36 |
| CCCn1nc2c(cc1=O)CN(CC(=O)Nc1nnc(C)s1)CC2 | -11.3 |
| O=C(NC[C@H]1CCCC[C@H]1O)c1cccc2[nH]c(-c3ccco3)nc12 | -2.51 |
| Cc1cccc(CN2C(=O)CO[C@@H]3CN(Cc4cnn(C)c4)C[C@H]32)c1 | 1.1 |
| CC(C)CNC(=O)C1CC(=O)N(c2n[nH]c3ccccc23)C1 (stereo not given) | -11.6 |
| O=C1OCCCN1Cc1nc(-c2ccc(N3CCCCC3)cc2)no1 | 7.04 |
| CC(=O)N1CCc2c(nc(N(C)C)nc2N(C)CCC2CCCCO2)C1 (stereo not given) | -7.97 |
| COc1ccc(CCC(=O)N2CCCC2Cn2cc(C)cn2)cc1F (stereo not given) | 2.36 |
| O=C(NCC1CC1)Nc1ccc(OCC(F)(F)F)nc1 | -2.4 |

| Compound | cytotoxicity at 10 µM [%] |
| --- | --- |
| CC(C)NC(=O)[C@@H]1CC[C@@H]2[C@@H](CCN2Cc2ccc3ccccc3n2)O1 | 3.98 |
| O=C(NCCn1nc(-n2cncn2)ccc1=O)c1ccsc1 | 1.99 |
| c1cc(-c2nc3c(c(NCCn4ccnn4)n2)CCNCC3)ccn1 | -56.4 |
| CN1CCN(Cc2ccccc2Oc2nccc3occc23)CC1 | 5.83 |
| COc1ccc(C(=O)NCCCC2(C3OCCO3)CCOCC2)cc1 | 3.05 |
| COc1cccc2cc(CNC(=O)N3CCC(N4CCCC4)C3)oc12 (stereo not given) | -2.69 |
| c1csc(-c2noc(CN3CCCCC3Cn3cccn3)n2)c1 (stereo not given) | -15.4 |
| COC(=O)c1cccc(C(=O)N2CCN(c3ccc(Cl)cc3)CC2)n1 | -7.55 |
| COc1ncccc1NC(=O)N(CC(C)C)C1CC1 | -0.874 |
| OC(c1ccccn1)C1CCN(Cc2cc3n(n2)CCCNC3)CC1 (stereo not given) | 6.89 |
| CC1CCCCN1S(=O)(=O)NCCNC(=O)c1ncccc1O (stereo not given) | 2.34 |
| Cc1cnn(CC2CCCCN2C(=O)c2ccccc2-n2cccn2)c1 (stereo not given) | -8.4 |
| O=C(Cc1cccc(F)c1)NCCNc1ncccn1 | -6.71 |
| CCN(CC)C(=O)N1CCOCC1c1c(C)nn(C)c1C (stereo not given) | 11.3 |
| Cc1noc(C(C)C)c1C(=O)NCC(c1cccc(F)c1)N(C)C (stereo not given) | -7.46 |
| NC(=O)c1noc(Cn2ccc3ccccc3c2=O)n1 | 1.39 |
| COCCC1COC2(CCN(C(=O)c3cccn3C)CC2)C1 (stereo not given) | -80.7 |
| NS(=O)(=O)CCNC(=O)c1cc2cccc(F)c2o1 | 2.46 |
| CN(C)S(=O)(=O)CCCN1CCCC1c1noc(C2CC2)n1 (stereo not given) | -10.3 |
| CS(=O)(=O)NCCC(=O)NC1(c2ccc(F)cc2)CCCC1 | -1.1 |
| COc1cc(N2CCCC(c3nccn3Cc3ccncc3)C2)ncn1 (stereo not given) | -6.82 |
| CC(NC(=O)c1ccnc(C2CC2)n1)C1(N2CCOCC2)CCCC1 (stereo not given) | 4.21 |

| Compound | cytotoxicity at 10 µM [%] |
| --- | --- |
| O=C(N1CCCO1)[C@@]12CCO[C@@H]1CCN(Cc1ccccn1)C2 | 3.98 |
| Cc1nc(C)n(CC2CCCCN2CCc2ccncc2)n1 (stereo not given) | -6.3 |
| COC(C)(C)CNC(=O)c1cn(-c2cccc(Cl)c2F)nn1 | 8.83 |
| Cc1ncsc1CCC(=O)NCc1cc2n(n1)CCN(C(=O)N(C)C)C2 | 15.3 |
| CCC1c2ccsc2CCN1C(=O)NCc1cc[nH]n1 (stereo not given) | -8.88 |
| N#CC1(C(=O)N2CCC(Nc3cccnn3)CC2)CCCCC1 | 2.87 |
| CCOC(=O)Cn1ccc(NC(=O)Cc2ccccc2F)n1 | 3.33 |
| O[C@H]1[C@H](n2cc(-c3cccnc3)nn2)c2ccccc2C12CCNCC2 | -10.5 |
| CCCN(Cc1nc2ccccc2[nH]1)Cc1ccccc1OC | -39.6 |
| Cc1nn(CC(=O)Nc2ccon2)cc1Br | 4.95 |
| COc1cc(N2CC[C@@H]3O[C@@H](c4ccncn4)C[C@H]3C2)ncn1 | 12.6 |
| Cc1occc1C(=O)NCc1cccnc1N(C)C | -5.89 |
| Cc1cc(C2CCCN2c2ncc(C(N)=O)cc2Cl)no1 (stereo not given) | -4.57 |
| CC(C)(C)OC(=O)NCC1CCCCN1Cc1ccncc1 (stereo not given) | 9.04 |
| CN(C)CC(=O)N1CCCC1c1ccccn1 (stereo not given) | 4.38 |
| O=C1N(Cc2ccncc2)CCC12CCCNC2 (stereo not given) | 4.26 |
| CCCn1cc(C(=O)NCc2nnc(-c3ccc(C)nc3)o2)c(C)n1 | -0.277 |
| CN1CC2(CCN(C(=O)c3ccc(=O)n(C)c3)CC2)CC1=O | -4.46 |
| Cc1ccc2c(ccn2CCC(=O)N2CCC(C(N)=O)CC2)c1 | -12.6 |
| N#Cc1nc(COc2ccc3c(c2)OCO3)oc1N1CCCC1 | -42.7 |
| CSc1ccccc1C(=O)N(C)Cc1nncn1C(C)C | 3.92 |
| O=S(=O)(Cc1ccccc1)NCCNc1ccc(-n2cccc2)nn1 | 10.8 |

| Compound | cytotoxicity at 10 µM [%] |
| --- | --- |
| CCn1nc(C(C)C)cc1C(=O)NCC1CCCN(c2ccccn2)C1 (stereo not given) | 5.65 |
| CCCn1nccc1-c1cc(C2CCN(C(C)=O)CC2)ccn1 | -1.68 |
| CCn1cc(S(=O)(=O)N(CCc2ccccc2)Cc2ccn(C)n2)cn1 | 2.6 |
| Cc1ccccc1C(C)(C)CNC(=O)CN(C)c1cnccn1 | -2.21 |
| COc1ccccc1OCC(=O)n1nc(C)c(C)c1C | -5.01 |
| O=C1NCC2(CCCN(Cc3cccnc3)C2)Oc2ccccc21 (stereo not given) | -24.1 |
| O=C(C1CCOCC1)N1CC[C@@H](N2CCOCC2)[C@@H]1Cc1ccccc1 | -77.2 |
| Cc1ccc(N(CCC#N)C(=O)CCc2cccnc2)cc1C | -7.68 |
| COC(=O)c1ccc(N(C(=O)c2cc(Cl)ccn2)C(C)C)c(C)c1 | 7.51 |
| O=C(Cn1cc(C2CC2)nn1)N(Cc1cccs1)CC1CCCO1 (stereo not given) | -4.58 |
| Cc1cccc(N2Cc3c(NC4CCCC4)ncnc3N(C)CC2=O)c1 | 10.3 |
| NC(=O)CCC(=O)N1CCc2[nH]nc(-c3ccc4c(c3)OCO4)c2C1 | -142 |
| Cc1cc(C(=O)N2CCC(N3CCNC3=O)CC2)nn1C(C)(C)C | 5.56 |
| N#Cc1ccccc1OCCN1CCCCC1C(=O)N1CCOCC1 (stereo not given) | -45.6 |
| Cc1cc(C(=O)NCc2ccc(F)cc2)c2c(C3CCCN3)noc2n1 (stereo not given) | 7.16 |
| CC(C)Nc1cc(-c2c[nH]nc2C2CCN(C(=O)C3CCC3)C2)ccn1 (stereo not given) | 81.8 |
| CCN1CC2(CC1=O)CN(Cc1ccncc1)CCN(C(=O)C(C)C)C2 (stereo not given) | -0.182 |
| CN1CC(=O)N(c2ccsc2)CC12CCN(C(=O)c1cccn1C)C2 (stereo not given) | -75.7 |
| CCc1nc(C2CCCN2CCC(=O)N2CCc3ccccc32)no1 (stereo not given) | -23.7 |
| CN(C)c1cc(CNC(=O)NCC2(C)CCCS2)ccn1 (stereo not given) | 6.64 |
| Cc1ccc(-c2nc(CN3CCC(C(=O)N(C)C)CC3)cs2)o1 | 1.32 |
| Fc1ccc(N2CCN(CCCc3cn[nH]c3)CC2)cc1 | -144 |
